Results as given in ChEMBL document CHEMBL1138841, “An orally bioavailable, functionally selective inverse agonist at the benzodiazepine site of GABAA alpha5 receptors with cognition enhancing properties” (J Med Chem, 2004).

Legend:
[1] = molecular target: GABA-A receptor; alpha-3/beta-3/gamma-2 (Homo sapiens) (UniProt P18507+P28472+P34903); assay: In vitro percent efficacy against human gamma-aminobutyric-acid A receptor alpha-3-beta-3-gamma-2 expressed in L(tk-) cells; type: cell-based
In short: (§1)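 Whole-cell patch clamp on mouse fibroblast L(tk-) cells stably expressing human αxβ3γ2 receptors. Efficacy is the maximum % modulation of current evoked by a submaximal (EC20) GABA concentration. Mean ± SEM from at least five individually fitted concentration–response curves per subtype.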

[2] = molecular target: GABA-A receptor; alpha-1/beta-3/gamma-2 (Homo sapiens) (UniProt P14867+P18507+P28472); assay: In vitro percent efficacy against human gamma-aminobutyric-acid A receptor alpha-1-beta-3-gamma-2 expressed in L(tk-) cells; type: cell-based; in short: as §1
[3] = molecular target: GABA-A receptor; alpha-2/beta-3/gamma-2 (Homo sapiens) (UniProt P18507+P28472+P47869); assay: In vitro percent efficacy against human gamma-aminobutyric-acid A receptor alpha-2-beta-3-gamma-2 expressed in L(tk-) cells; type: cell-based; in short: as §1
[4] = molecular target: GABA-A receptor; alpha-5/beta-3/gamma-2 (Homo sapiens) (UniProt P18507+P28472+P31644); assay: In vitro percent efficacy against human gamma-aminobutyric-acid A receptor alpha-5-beta-3-gamma-2 expressed in L(tk-) cells; type: cell-based; in short: as §1
[5] = molecular target: T1, GABA-A receptor; alpha-2/beta-3/gamma-2 (Homo sapiens, UniProt P18507+P28472+P47869); assay: Displacement of [3H]-Ro- 15-1788 from human gamma-aminobutyric-acid GABA-A receptor alpha-2-beta-3-gamma-2 expressed in L(tk-) cells; type: cell-based
T1 sequence (P18507 whole entry): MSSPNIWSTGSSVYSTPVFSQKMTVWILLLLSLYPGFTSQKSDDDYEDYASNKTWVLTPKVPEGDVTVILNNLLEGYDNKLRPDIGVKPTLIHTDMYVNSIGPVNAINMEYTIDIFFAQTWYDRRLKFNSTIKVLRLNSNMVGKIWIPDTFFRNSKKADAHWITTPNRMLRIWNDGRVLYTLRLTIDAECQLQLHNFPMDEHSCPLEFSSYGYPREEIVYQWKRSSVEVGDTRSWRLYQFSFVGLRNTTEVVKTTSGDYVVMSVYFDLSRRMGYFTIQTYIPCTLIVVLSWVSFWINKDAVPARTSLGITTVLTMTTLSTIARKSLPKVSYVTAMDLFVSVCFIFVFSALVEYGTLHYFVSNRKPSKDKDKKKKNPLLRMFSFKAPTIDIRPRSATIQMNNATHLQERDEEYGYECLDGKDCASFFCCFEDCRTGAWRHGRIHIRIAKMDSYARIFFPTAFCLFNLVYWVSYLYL
T1 sequence (P28472 whole entry): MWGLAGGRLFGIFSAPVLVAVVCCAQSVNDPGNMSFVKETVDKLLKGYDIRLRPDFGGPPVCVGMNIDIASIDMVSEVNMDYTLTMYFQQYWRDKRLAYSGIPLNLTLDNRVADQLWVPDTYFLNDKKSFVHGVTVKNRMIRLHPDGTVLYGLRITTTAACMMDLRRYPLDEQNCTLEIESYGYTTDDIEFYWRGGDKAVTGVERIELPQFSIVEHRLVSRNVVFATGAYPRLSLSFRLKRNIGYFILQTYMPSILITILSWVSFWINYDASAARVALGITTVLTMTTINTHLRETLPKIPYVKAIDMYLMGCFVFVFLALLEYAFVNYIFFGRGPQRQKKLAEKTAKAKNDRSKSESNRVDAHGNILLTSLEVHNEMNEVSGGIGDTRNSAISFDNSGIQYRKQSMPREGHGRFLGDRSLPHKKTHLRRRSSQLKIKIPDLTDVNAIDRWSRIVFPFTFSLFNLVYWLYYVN
T1 sequence (P47869 whole entry): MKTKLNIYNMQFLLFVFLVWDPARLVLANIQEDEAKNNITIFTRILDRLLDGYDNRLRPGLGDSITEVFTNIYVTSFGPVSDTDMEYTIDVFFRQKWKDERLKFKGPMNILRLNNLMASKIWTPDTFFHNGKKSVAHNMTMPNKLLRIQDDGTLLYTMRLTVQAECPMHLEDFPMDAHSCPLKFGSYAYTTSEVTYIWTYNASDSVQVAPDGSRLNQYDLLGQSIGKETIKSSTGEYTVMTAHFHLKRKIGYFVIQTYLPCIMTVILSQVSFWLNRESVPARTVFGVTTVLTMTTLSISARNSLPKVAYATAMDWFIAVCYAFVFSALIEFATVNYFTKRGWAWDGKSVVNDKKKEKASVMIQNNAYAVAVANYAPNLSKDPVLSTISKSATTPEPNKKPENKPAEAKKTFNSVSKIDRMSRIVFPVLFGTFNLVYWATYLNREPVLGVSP

[6] = molecular target: T2, GABA-A receptor; alpha-3/beta-3/gamma-2 (Homo sapiens, UniProt P18507+P28472+P34903); assay: Displacement of [3H]-Ro- 15-1788 from human gamma-aminobutyric-acid GABA-A receptor alpha-3-beta-3-gamma-2 expressed in L(tk-) cells; type: cell-based
T2 sequence (P18507 whole entry): T1 sequence (P18507 whole entry)
T2 sequence (P28472 whole entry): T1 sequence (P28472 whole entry)
T2 sequence (P34903 whole entry): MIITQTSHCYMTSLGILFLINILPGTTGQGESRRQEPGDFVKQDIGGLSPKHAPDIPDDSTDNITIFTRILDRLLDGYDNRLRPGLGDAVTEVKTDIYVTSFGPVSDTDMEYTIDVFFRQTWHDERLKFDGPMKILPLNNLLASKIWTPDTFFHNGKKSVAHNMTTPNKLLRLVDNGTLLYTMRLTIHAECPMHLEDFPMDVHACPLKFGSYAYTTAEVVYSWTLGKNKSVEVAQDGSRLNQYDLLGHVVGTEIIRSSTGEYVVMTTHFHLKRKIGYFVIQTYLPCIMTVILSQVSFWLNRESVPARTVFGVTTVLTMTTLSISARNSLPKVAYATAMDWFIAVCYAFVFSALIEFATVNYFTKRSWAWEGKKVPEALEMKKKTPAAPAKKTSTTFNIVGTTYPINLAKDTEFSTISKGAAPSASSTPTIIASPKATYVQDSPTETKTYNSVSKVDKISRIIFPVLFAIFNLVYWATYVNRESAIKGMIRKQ

[7] = Oral bioavailability in dog; type: ADME, organism-based, Canis lupus familiaris; conditions: in vivo
[8] = molecular target: T3, GABA-A receptor; alpha-5/beta-3/gamma-2 (Homo sapiens, UniProt P18507+P28472+P31644); assay: Displacement of [3H]-Ro- 15-1788 from human gamma-aminobutyric-acid GABA-A receptor alpha-5-beta-3-gamma-2 expressed in L(tk-) cells; type: cell-based
T3 sequence (P18507 whole entry): T1 sequence (P18507 whole entry)
T3 sequence (P28472 whole entry): T1 sequence (P28472 whole entry)
T3 sequence (P31644 whole entry): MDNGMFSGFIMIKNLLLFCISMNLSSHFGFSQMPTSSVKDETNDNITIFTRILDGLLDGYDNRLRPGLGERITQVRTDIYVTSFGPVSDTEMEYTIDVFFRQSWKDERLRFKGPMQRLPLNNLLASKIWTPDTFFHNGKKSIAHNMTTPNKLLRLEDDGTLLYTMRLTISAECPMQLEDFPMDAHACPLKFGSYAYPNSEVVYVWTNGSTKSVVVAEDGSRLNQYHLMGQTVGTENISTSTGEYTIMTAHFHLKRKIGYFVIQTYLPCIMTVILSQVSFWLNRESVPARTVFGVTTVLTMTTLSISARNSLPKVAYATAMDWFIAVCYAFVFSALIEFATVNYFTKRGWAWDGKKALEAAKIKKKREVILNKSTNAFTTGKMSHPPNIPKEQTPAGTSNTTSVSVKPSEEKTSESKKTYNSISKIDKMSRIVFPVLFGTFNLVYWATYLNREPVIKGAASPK

[9] = molecular target: GABA-A receptor; anion channel (Rattus norvegicus) (UniProt O09028+P15431+P18506+P18508+P19969+P20236+P23574+P23576+P28471+P28473+P30191+P62813+P63079+P63138+Q91ZM7+Q9ES14); assay: Concentration required to occupy 50% of gamma-aminobutyric-acid GABA-A receptor alpha subtype at 0.75 hr after dose; type: protein-complex assay
In short: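 Rats dosed orally in 0.5% Methocel vehicle; occupancy of the benzodiazepine binding site measured 0.75 h postdose by in vivo [3H]Ro 15-1788 binding. Dose giving 50% occupancy read from the dose–occupancy relationship.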

[10] = molecular target: T4, GABA-A receptor; alpha-1/beta-3/gamma-2 (Homo sapiens, UniProt P14867+P18507+P28472); assay: Displacement of [3H]-Ro- 15-1788 from human gamma-aminobutyric-acid GABA-A receptor alpha-1-beta-3-gamma-2 expressed in L(tk-) cells; type: cell-based
T4 sequence (P14867 whole entry): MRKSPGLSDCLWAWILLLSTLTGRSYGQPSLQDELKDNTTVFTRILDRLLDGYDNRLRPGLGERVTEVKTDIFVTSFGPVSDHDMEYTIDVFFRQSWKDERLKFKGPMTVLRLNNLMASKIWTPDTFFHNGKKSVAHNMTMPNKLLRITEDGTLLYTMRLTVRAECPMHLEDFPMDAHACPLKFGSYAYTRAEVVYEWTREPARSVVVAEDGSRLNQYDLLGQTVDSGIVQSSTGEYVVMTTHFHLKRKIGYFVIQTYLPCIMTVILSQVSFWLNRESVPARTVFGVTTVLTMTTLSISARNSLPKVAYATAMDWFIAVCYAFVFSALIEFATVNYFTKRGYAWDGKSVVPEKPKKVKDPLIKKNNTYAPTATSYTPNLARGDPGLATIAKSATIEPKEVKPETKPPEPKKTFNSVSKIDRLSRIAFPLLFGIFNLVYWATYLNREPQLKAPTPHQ
T4 sequence (P18507 whole entry): T1 sequence (P18507 whole entry)
T4 sequence (P28472 whole entry): T1 sequence (P28472 whole entry)

[11] = molecular target: GABA-A receptor; alpha-6/beta-3/gamma-2 (Homo sapiens, UniProt P18507+P28472+Q16445); assay: Binding affinity towards gamma-aminobutyric-acid GABA-A receptor alpha-6-beta-3-gamma-2; type: protein-complex assay
Sequence of GABA-A receptor; alpha-6/beta-3/gamma-2 (Q16445 whole entry, one chain of several): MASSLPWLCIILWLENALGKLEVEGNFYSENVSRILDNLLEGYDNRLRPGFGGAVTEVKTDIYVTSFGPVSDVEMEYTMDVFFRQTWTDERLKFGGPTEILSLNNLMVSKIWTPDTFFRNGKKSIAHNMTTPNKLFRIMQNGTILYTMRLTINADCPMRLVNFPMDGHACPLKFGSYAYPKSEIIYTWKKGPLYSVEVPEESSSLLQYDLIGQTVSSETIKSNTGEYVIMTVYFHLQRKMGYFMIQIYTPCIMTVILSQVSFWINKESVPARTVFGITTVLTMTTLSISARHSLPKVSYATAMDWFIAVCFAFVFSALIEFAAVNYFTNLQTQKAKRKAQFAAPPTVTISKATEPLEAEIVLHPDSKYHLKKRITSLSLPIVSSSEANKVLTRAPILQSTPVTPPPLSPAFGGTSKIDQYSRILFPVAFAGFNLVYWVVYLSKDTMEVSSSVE

[12] = Oral bioavailability in rat; type: ADME, organism-based; conditions: in vivo
[13] = molecular target: GABA A receptor alpha-4/beta-3/gamma-2 (Homo sapiens, UniProt P18507+P28472+P48169); assay: Binding affinity towards gamma-aminobutyric-acid GABA-A receptor alpha-4-beta-3-gamma-2; type: protein-complex assay
Sequence of GABA A receptor alpha-4/beta-3/gamma-2 (P48169 whole entry, one chain of several): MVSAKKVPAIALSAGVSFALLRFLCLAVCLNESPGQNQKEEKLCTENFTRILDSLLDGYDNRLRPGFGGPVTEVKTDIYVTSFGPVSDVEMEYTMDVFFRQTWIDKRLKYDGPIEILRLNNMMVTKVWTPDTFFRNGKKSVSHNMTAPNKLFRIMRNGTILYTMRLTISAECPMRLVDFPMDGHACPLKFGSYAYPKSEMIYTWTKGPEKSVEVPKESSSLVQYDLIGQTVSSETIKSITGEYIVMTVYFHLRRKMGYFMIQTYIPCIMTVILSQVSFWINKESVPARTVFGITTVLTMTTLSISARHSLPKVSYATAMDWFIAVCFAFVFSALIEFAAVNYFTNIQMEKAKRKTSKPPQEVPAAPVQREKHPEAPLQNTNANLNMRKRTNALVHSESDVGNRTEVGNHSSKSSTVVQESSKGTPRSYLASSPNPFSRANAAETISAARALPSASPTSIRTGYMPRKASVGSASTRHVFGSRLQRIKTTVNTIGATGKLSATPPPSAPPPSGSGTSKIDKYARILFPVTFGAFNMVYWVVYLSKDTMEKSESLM

Structure (SMILES)	Efficacy [1] [%]	Efficacy [2] [%]	Efficacy [3] [%]	Efficacy [4] [%]	Ki [5] [nM]	Ki [6] [nM]	bioavailability [7] [%]	Ki [8] [nM]	Occupancy [9] [mg/kg]	Ki [10] [nM]	Ki [11] [nM]	bioavailability [12] [%]	Ki [13] [nM]
CCc1c(C(=O)OC)ncc2[nH]c3cc(OC)c(OC)cc3c12	-62	-71	-53	-57									
CNC1=Nc2ccc(Cl)cc2C(c2ccccc2)=[N+]([O-])C1	113	100	111										
Cc1cc(-c2nncc3c(C(C)(C)C)c(OCc4ncnn4C)nn23)no1	-9	-16	6	-55	0.85	0.77	8	1.4	0.35	0.83	> 4000	52	395
Cc1cc(-c2nnc3c4ccccc4c(OCc4cn(C)nn4)nn23)no1	-7	-15	16	-40									
